Among the data in ChEMBL document CHEMBL1275327, “Synthesis and biological activities of pyrazolo[3,4-g]quinoxaline derivatives” (Eur J Med Chem, 2010) are inhibition, Activity and IC50 values, retold here.

Molecules are shown by their SMILES. Calls of active or inactive are those of the source. No cut-off for these calls is given here. Where only a bound is given, the exact number is not on record here.

Usually inhibition stands for the percentage by which the read-out fell short of the control. As usually defined, the IC50 is the concentration that inhibits the measured activity by half. Higher therefore signals lower potency.

For data set [1], the system named is PA-1. Kind of data set: Antiproliferative activity against human PA1 cells assessed as inhibition of cell proliferation at 10 uM after 48 hrs by resazurin reduction test. The class given is functional. As to conditions: PA-1, 48 h. Summed up:
(§1)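 PA1 and PC3 screen: cells at 5×10^3/well adhered 16 h, then were treated 48 h continuously at 1 and 10 µM from a 20 mM DMSO stock. Growth inhibition was scored by resazurin reduction (25 µg/mL, 1 h, 37 °C; fluorescence ex 530/em 590 nm) relative to control wells after blank subtraction.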

For data set [2], the target named is Serine/threonine-protein kinase pim-1 (Homo sapiens) (UniProt P11309). Briefly: Inhibition of Pim1 assessed as residual enzyme activity at 1 uM.
Chain of Serine/threonine-protein kinase pim-1 (Homo sapiens) (P11309 whole entry, looked up): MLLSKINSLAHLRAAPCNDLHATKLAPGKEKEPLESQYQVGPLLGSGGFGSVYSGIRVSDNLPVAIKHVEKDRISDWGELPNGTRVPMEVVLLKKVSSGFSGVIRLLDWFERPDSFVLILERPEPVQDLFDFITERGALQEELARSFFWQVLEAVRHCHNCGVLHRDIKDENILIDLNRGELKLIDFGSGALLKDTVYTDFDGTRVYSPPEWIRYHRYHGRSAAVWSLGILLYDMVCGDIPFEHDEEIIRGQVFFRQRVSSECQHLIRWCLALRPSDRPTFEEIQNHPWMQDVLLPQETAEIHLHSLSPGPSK
Data set [3] concerns the target Serine/threonine-protein kinase pim-2 (Homo sapiens) (UniProt Q9P1W9). Briefly: Inhibition of Pim2 assessed as residual enzyme activity at 1 uM.
The target in data set [4] is Serine/threonine-protein kinase pim-3 (Homo sapiens) (UniProt Q86V86). Kind of data set: Inhibition of Pim3 assessed as residual enzyme activity at 1 uM.
Data set [5] can be described thus: Antiproliferative activity against human Fibroblast assessed as inhibition of cell proliferation at 10 uM after 48 hrs by resazurin reduction test. The class given is cell-based. As to conditions: human fibroblasts.
Data set [6] concerns DU-145. Briefly: Antiproliferative activity against human DU145 cells assessed as inhibition of cell proliferation at 10 uM after 48 hrs by resazurin reduction test. The data set is classed as functional. Conditions: DU-145, 48 h. Background: The colour change of resazurin is a common sign of viable cells or microbes.
For data set [7], the target named is Serine/threonine-protein kinase pim-1 (Homo sapiens) (UniProt P11309). Kind of data set: Inhibition of Pim1 assessed as residual enzyme activity at 10 uM.
The target of data set [8] is Serine/threonine-protein kinase pim-2 (Homo sapiens) (UniProt Q9P1W9). Briefly: Inhibition of Pim2 assessed as residual enzyme activity at 10 uM.
Chain of Serine/threonine-protein kinase pim-2 (Homo sapiens) (Q9P1W9 whole entry, looked up): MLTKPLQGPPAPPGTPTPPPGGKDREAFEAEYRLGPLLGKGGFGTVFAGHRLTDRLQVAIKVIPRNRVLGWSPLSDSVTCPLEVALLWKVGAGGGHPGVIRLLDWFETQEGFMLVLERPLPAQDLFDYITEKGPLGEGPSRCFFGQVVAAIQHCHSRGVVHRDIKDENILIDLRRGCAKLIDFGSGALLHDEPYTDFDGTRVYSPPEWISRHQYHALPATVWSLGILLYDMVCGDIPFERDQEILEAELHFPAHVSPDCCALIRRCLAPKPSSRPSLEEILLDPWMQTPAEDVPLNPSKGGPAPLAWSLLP
For data set [9], the system named is PC-3. Briefly: Antiproliferative activity against human PC3 cells assessed as inhibition of cell proliferation at 10 uM after 48 hrs by resazurin reduction test. Conditions: PC-3, 48 h. The data set is classed as functional. Summed up:
as §1

For data set [10], the target named is Serine/threonine-protein kinase pim-3 (Homo sapiens) (UniProt Q86V86). Kind of data set: Inhibition of Pim3 assessed as residual enzyme activity at 10 uM.
Data set [11] has as its system PC-3. Kind of data set: Antiproliferative activity against human PC3 cells after 48 hrs by resazurin reduction test. The class given is functional, cell-based. Conditions: PC-3, 48 h. Summed up:
(§2)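 Cells grown as monolayers in MEM with Earle's salts, 10% FCS, pyruvate, non-essential amino acids and gentamicin at 37 °C, 5% CO2. 5×10^3 cells/well adhered 16 h, then had 48 h continuous exposure to drug from a 20 mM DMSO stock. Resazurin (25 µg/mL, 1 h, 37 °C) was read by fluorescence (ex 530/em 590 nm). IC50 came from blank-corrected survival % vs control wells.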

In data set [12] the test system is DU-145. Briefly: Antiproliferative activity against human DU145 cells after 48 hrs by resazurin reduction test. As to conditions: DU-145, 48 h. The class given is functional, cell-based. Summed up:
as §2

Data set [13] in a line: Antiproliferative activity against human Fibroblast after 48 hrs by resazurin reduction test. The class given is cell-based. Summed up:
as §2

Data set [14] concerns PA-1. Kind of data set: Antiproliferative activity against human PA1 cells after 48 hrs by resazurin reduction test. As to conditions: PA-1, 48 h. The class given is functional, cell-based. Summed up:
as §2

`CC1(C)[C@@H]2CC[C@@]1(C)c1nc3cc4cn[nH]c4cc3nc12`: the inhibition at 10 µM in the data set on PA-1 [1], in the data set on DU-145 [6] and in the data set on PC-3 [9] was less than 50% in each case. The Activity in data set [2] is 88%; in [3], 82%; in [4] it was 95%; in [7] it was 45%; in [8], 76%; in data set [10], 37%. In data set [5], the inhibition at 48 h, 10 µM was less than 50%.

`c1n[nH]c2cc3nc4c(nc3cc12)CCC4`: the inhibition at 10 µM in the data set with PA-1 [1], with DU-145 [6] and in the data set on PC-3 [9] was less than 50% throughout. Moreover, the Activity is 95% in data set [2], 81% in data set [4], 66.6% in data set [7] and 46.4% in [10]. In addition, the outcome in data set [3] and in [8] was inactive. For the same compound, the inhibition at 48 h, 10 µM in data set [5] is less than 50%.

Take `Nc1cc2cn[nH]c2cc1N`: the inhibition at 10 µM with PA-1 [1], in the data set on DU-145 [6] and in the data set on PC-3 [9] was less than 50% in each case. For the same compound, the Activity was 95% in data set [2], 69% in data set [4], 59% in data set [7] and 32% in data set [10]. Besides, the outcome in data set [3] and in data set [8] was inactive. Besides, the inhibition at 48 h, 10 µM in [5] was less than 50%.

Regarding `CC1Cc2nc3cc4[nH]ncc4cc3nc2C1C` (racemic), the Activity is 88.5% in data set [2], 72% in data set [4], 59% in [7] and 44% in [10]. Further, the IC50 was greater than 50 µM in the data set on PC-3 [11], greater than 50 µM in the data set with DU-145 [12], greater than 50 µM in [13] and 6.1 µM in the data set with PA-1 [14]. Moreover, the outcome in [3] and in [8] was inactive.

For the compound `CCc1nc2cc3cn[nH]c3cc2nc1CC`, the Activity came out at 89% in data set [2], 84% in data set [4], 49% in [7] and 31% in data set [10]. Also, the IC50 in the data set with PC-3 [11] was greater than 50 µM; in the data set on DU-145 [12], greater than 50 µM; in data set [13], greater than 50 µM; in the data set on PA-1 [14], 6.5 µM. The outcome in [3] and in [8] was inactive.

`CC1Cc2nc3cc4cn[nH]c4cc3nc2C1C` (racemic): the outcome in [2], in data set [3] and in [8] was inactive. Further, the IC50 in the data set on PC-3 [11] was greater than 50 µM; in the data set on DU-145 [12] it was greater than 50 µM; in data set [13], greater than 50 µM; with PA-1 [14] it was 4.7 µM. In addition, the Activity in [4] was found to be 73%; in [7], 69%; in [10], 33%.

Take `c1n[nH]c2cc3nc4c(nc3cc12)CCCC4`: the Activity in [2] worked out at 90%; in data set [4], 58%; in data set [7], 55.1%; in data set [10], 19.7%. The IC50 in the data set on PC-3 [11] is greater than 50 µM; in the data set with DU-145 [12] it was greater than 50 µM; in [13] it was greater than 50 µM; with PA-1 [14], 16 µM. Besides, the result in [3] and in [8] was inactive.

Regarding `CC1(C)[C@H]2CC[C@]1(C)c1nc3cc4[nH]ncc4cc3nc12`, the inhibition at 10 µM in the data set with PA-1 [1], with DU-145 [6] and in the data set on PC-3 [9] was less than 50% throughout. The Activity in [2] was 96%; in [4], 83%; in [7] it was 71%; in [8], 78%; in data set [10], 43%. Also, the result in data set [3] was inactive. In data set [5], the inhibition at 48 h, 10 µM was less than 50%.

On to `c1ccc(C2Cc3nc4cc5cn[nH]c5cc4nc3C2)cc1` (racemic), for which the result in data set [2], in [3] and in [8] was inactive. For the same compound, the IC50 in the data set with PC-3 [11] is greater than 50 µM; with DU-145 [12], 35 µM; in data set [13] it was greater than 50 µM; with PA-1 [14], 4.1 µM. Further, the Activity was 95% in data set [4], 83% in data set [7] and 79% in data set [10].
